Test results taken from ChEMBL document CHEMBL4177761, “Highlights of the Structure-Activity Relationships of Benzimidazole Linked Pyrrolidines Leading to the Discovery of the Hepatitis C Virus NS5A Inhibitor Pibrentasvir (ABT-530)” (J Med Chem, 2018).
Changes are numbered by the printed parent chain.

Legend:
[1] = Apparent volume of distribution in monkey at 1 mg/kg, iv by LC-MS method; format: ADME, organism-based, Macaca mulatta; details: rhesus monkey, in vivo, read-out: Vc
How it was run: (§1)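 Single dose in dog or monkey, 1 mg/kg IV or 2.5 mg/kg PO. Plasma drug measured by LC-MS after acetonitrile protein precipitation with an internal standard. Quantified by linear regression of parent/internal-standard peak-area ratio against spiked standards.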

[2] = Oral bioavailability in monkey at 2.5 mg/kg by LC-MS method; format: ADME, organism-based, Macaca mulatta; details: rhesus monkey, in vivo; how it was run: as §1
[3] = biological target: T1, Nonstructural protein 5A (Hepatitis C virus) (UniProt Q5L478); assay: Inhibition of NS5A Q30R mutant in HuH7 cell infected HCV genotype 1a H77 assessed as decrease in viral replication after 4 days by luciferase reporter gene assay relative to wild type protein; details: Hepatitis C virus (isolate H77)
T1 sequence (whole entry): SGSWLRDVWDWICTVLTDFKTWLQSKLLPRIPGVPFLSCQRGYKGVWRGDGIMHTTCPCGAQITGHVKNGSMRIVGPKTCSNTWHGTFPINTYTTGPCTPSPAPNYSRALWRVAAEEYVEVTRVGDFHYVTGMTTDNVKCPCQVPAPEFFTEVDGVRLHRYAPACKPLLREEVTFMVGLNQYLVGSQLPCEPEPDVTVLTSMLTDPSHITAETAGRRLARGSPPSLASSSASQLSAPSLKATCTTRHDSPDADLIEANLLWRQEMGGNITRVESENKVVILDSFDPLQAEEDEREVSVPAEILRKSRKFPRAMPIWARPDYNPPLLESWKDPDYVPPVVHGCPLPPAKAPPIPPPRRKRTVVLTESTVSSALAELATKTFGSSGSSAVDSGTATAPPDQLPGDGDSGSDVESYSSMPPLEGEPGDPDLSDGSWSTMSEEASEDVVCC
How it was run: (§2)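 Stable subgenomic luciferase replicons in Huh-7 cells: genotype 1a-H77 carrying NS5A substitutions M28T, Q30E, Q30R, Y93C, Y93H or Y93N, tested alongside the wild-type replicon. Cells are incubated 4 days with compound in DMEM with 5% FBS. Luciferase read-out, EC50 by 4-parameter logistic fit, and fold change versus wild type.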

[4] = Drug level in dog at 2.5 mg/kg, po at 24 hrs by LC-MS method; format: ADME, organism-based, Canis lupus familiaris; details: in vivo, read-out: Drug uptake; how it was run: as §1
[5] = Tmax in rat at 3 mg/kg, po by LC-MS method; format: ADME, organism-based; details: in vivo
How it was run: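 Single 3 mg/kg oral dose in rat, formulated in 40:20:20:20 (w/w) Phosol 53 MCT:PEG-400:Poloxamer 124:Cremophor RH40. Heparinized plasma drawn at 0.25, 0.5, 1, 2, 4, 6, 9, 12 and 24 h. Acetonitrile protein precipitation, then LC-MS in negative-ion MRM mode. Levels read from peak-area ratio to internal standard against spiked standards by linear regression; LOQ ~20 ng/mL.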

[6] = AUClast in rat at 3 mg/kg, po by LC-MS method; format: ADME, organism-based; parameters: dose 3 mg/kg, route oral, time 0 - last; details: in vivo
How it was run: (§3)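 Single dose, 3 mg/kg, in mouse or rat. IV vehicle: DMSO:Tween 80:PEG-400:D5W 2:5:20:73 (v/v). PO vehicle: Phosol 53 MCT:PEG-400:Poloxamer 124:Cremophor RH40 40:20:20:20 (w/w). Acetonitrile protein precipitation, then LC-MS/MS in negative-ion MRM against an internal standard; LOQ ~20 ng/mL.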

[7] = Apparent volume of distribution in mouse at 3 mg/kg, iv by LC-MS method; format: ADME, organism-based; details: in vivo, read-out: Vc; how it was run: as §3
[8] = Tmax in mouse at 3 mg/kg, po by LC-MS method; format: ADME, organism-based; details: in vivo
[9] = Drug level in mouse at 3 mg/kg, po at 24 hrs by LC-MS method; format: ADME, organism-based; details: in vivo, read-out: Drug uptake; how it was run: as §3
[10] = Tmax in monkey at 2.5 mg/kg, po by LC-MS method; format: ADME, organism-based, Macaca mulatta; details: rhesus monkey, in vivo; how it was run: as §1
[11] = Drug level in monkey at 2.5 mg/kg, po at 24 hrs by LC-MS method; format: ADME, organism-based, Macaca mulatta; details: rhesus monkey, in vivo, read-out: Drug uptake; how it was run: as §1
[12] = system: T2, Nonstructural protein 5A (Hepatitis C virus), Q5L478 [Y93N]; assay: Inhibition of NS5A Y93N mutant in HuH7 cell infected HCV genotype 1b Con1 assessed as decrease in viral replication after 4 days by luciferase reporter gene assay relative to wild type protein; details: Hepatitis C virus (isolate Con1)
T2 sequence (whole entry): T1 sequence (whole entry) with Y93N
How it was run: as §2, with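 “1b-Con1” for “1a-H77”, “NS5A” for “NS5A substitutions M28T, Q30E, Q30R, Y93C,”, “from a” for “by”, “expressed as” for “and”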

[13] = Half life in dog at 2.5 mg/kg, po by LC-MS method; format: ADME, organism-based, Canis lupus familiaris; details: in vivo; how it was run: as §1
[14] = Plasma clearance in mouse at 3 mg/kg, iv by LC-MS method; format: ADME, organism-based; how it was run: as §3
[15] = system: T3, Nonstructural protein 5A (Hepatitis C virus), Q5L478 [Y93C]; assay: Inhibition of NS5A Y93C mutant in HuH7 cell infected HCV genotype 1a H77 assessed as decrease in viral replication after 4 days by luciferase reporter gene assay relative to wild type protein; details: Hepatitis C virus (isolate H77); how it was run: as §2
T3 sequence (whole entry): T1 sequence (whole entry) with Y93C

[16] = Half life in rat at 3 mg/kg, iv by LC-MS method; format: ADME, organism-based; details: in vivo; how it was run: as §3
[17] = Plasma clearance in rat at 3 mg/kg, iv by LC-MS method; format: ADME, organism-based; how it was run: as §3

Work on COC(=O)N[C@H](C(=O)N1CCC[C@H]1c1nc2cc([C@H]3CC[C@H](c4cc5nc([C@@H]6CCCN6C(=O)[C@@H](NC(=O)OC)[C@@H](C)OC)[nH]c5cc4F)N3c3cc(F)c(N4CCC(c5ccc(F)cc5)CC4)c(F)c3)c(F)cc2[nH]1)[C@@H](C)OC [PIBRENTASVIR] yielded a Vd [1] of 0.07 L/kg, a bioavailability [2] of 14.1% and a fold change (FC) [3] of 1.7. It also gave a concentration at 24 h [4] of 82 nM, a Tmax [5] of 5.3 h and an AUC(0-t) [6] of 3600 ng·h/mL. It also gave a Vd [7] of 0.09 L/kg, a Tmax [8] of 11 h and a concentration at 24 h [9] of 467 nM. The Tmax [10] was 4 h, the concentration at 24 h [11] was 17 nM and the fold change (FC) [12] was 0.6. It also gave a half-life [13] of 8.3 h, a clearance [14] of under 0.05 mL/min/kg and a fold change (FC) [15] of 1.7. The half-life [16] was 6.2 h and the clearance [17] was 1.17 mL/min/kg.
